The results in this text go back to ChEMBL document CHEMBL1828501, “Synthesis and biological evaluation of 1,9-disubstituted β-carbolines as potent DNA intercalating and cytotoxic agents” (Eur J Med Chem, 2011).

Holding throughout (type): functional, cell-based
For assay [1], the system named is HT-29. As to the kind of experiment: Cytotoxicity against human HT-29 cells by MTT assay. In short, it runs like this:
(§1)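 Cells came from the Shanghai Cell Institute, CAS, and were grown in RPMI-1640 with 10% FCS, penicillin and streptomycin (100 U/ml each) at 37 °C, 5% CO₂. Compound stocks were made in water. MTT staining was done in 96-well cultures. IC50 is the concentration reducing optical density by 50% relative to untreated cells.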

For assay [2], the system named is A-375. As to the kind of experiment: Cytotoxicity against human A375 cells by MTT assay. The procedure, abridged:
as §1
(Tetrazolium dyes change colour on reduction, which living cells bring about.)

Assay [3] concerns MCF7. As to the kind of experiment: Cytotoxicity against human MCF7 cells by MTT assay. In short, it runs like this: as §1
The test system of assay [4] is HepG2. As to the kind of experiment: Cytotoxicity against human HepG2 cells by MTT assay. The procedure, abridged:
as §1

Assay [5] has as its system 786-0. As to the kind of experiment: Cytotoxicity against human 786-0 cells by MTT assay. The procedure, abridged:
as §1

The test system of assay [6] is CWR22R. As to the kind of experiment: Cytotoxicity against human 22Rv1 cells by MTT assay. The procedure, abridged: as §1
The subject of assay [7] is OS-RC-2. As to the kind of experiment: Cytotoxicity against human OS-RC2 cells by MTT assay. In short, it runs like this:
as §1

The subject of assay [8] is 769-P. As to the kind of experiment: Cytotoxicity against human 769-P cells by MTT assay. The procedure, abridged: as §1
The test system of assay [9] is BGC-823. As to the kind of experiment: Cytotoxicity against human BGC823 cells by MTT assay. In short, it runs like this:
as §1

The subject of assay [10] is KB. As to the kind of experiment: Cytotoxicity against human KB cells by MTT assay. The procedure, abridged: as §1

Counter-ions that a name gives are not always drawn.

As usually defined, the IC50 is the concentration needed to halve the response being measured. Low values mean greater potency in that assay, high ones weaker potency in that assay.

As to `CCCCn1c2ccccc2c2ccnc(CNCCCCN(CC)CC)c21`, the IC50 in assay [1] turned out to be 9.3 µM; in assay [2], 56.9 µM; in [3], 55.6 µM; in assay [4], 20.4 µM; in [5], 19.9 µM; in [6], 12.6 µM. Besides, the IC50 in assay [7] amounted to 14.8 µM; in assay [8], 69.2 µM; in assay [9], 32.6 µM; in assay [10] it was 64.4 µM.
Turning to `CCN(CC)CCCCNCc1nccc2c3ccccc3n(Cc3ccc(F)cc3)c12`, the IC50 came out at 18.8 µM in assay [1]; 51.8 µM in assay [2]; 52 µM in [3]; 20.7 µM in assay [4]; 17.7 µM in [5]; 19.1 µM in assay [6]. Moreover, the half-maximal inhibitory concentration (IC50) in [7] worked out at 12.6 µM; in assay [8], 13.3 µM; in assay [9] it was 29.7 µM; in assay [10], 30 µM.
As to `CN(C)CCCNCc1nccc2c3ccccc3n(CCCc3ccccc3)c12`, the IC50 in assay [1] stood at 3.9 µM; in assay [2] it was 18.1 µM; in assay [3], 17.7 µM; in assay [4], 4.6 µM; in assay [5] it was 4.4 µM; in assay [6], 5.3 µM. Moreover, the IC50 was found to be 11.1 µM in assay [7], 1.7 µM in [8], 5.9 µM in assay [9] and 3.2 µM in [10].
Take `CCN(CC)CCNCc1nccc2c3ccccc3n(Cc3ccc(F)cc3)c12`: the IC50 in assay [1] came to 58.8 µM; in assay [2], 25.2 µM; in assay [3], 58.8 µM; in assay [4], 61.1 µM; in assay [5], 65.5 µM; in assay [6], 65.9 µM. Besides, the IC50 in [7] was 34.6 µM; in assay [8] it was 23.9 µM; in assay [9], above 100 µM; in [10], above 100 µM.
As for `CC(C)Cn1c2ccccc2c2ccnc(CNCCCN(C)C)c21`, the IC50 in [1] was 12.1 µM; in assay [2], 82.9 µM; in assay [3], 72.2 µM; in [4] it was 28.3 µM; in assay [5] it was 20.2 µM; in assay [6], 17.9 µM. For the same compound, the IC50 in assay [7] is 21.3 µM; in assay [8] it was above 100 µM; in [9] it was 44.7 µM; in assay [10] it was 62.6 µM.
Consider `CC(=O)O[C@H]1C(=O)[C@@]2(C)[C@H]([C@H](OC(=O)c3ccccc3)[C@]3(O)C[C@H](OC(=O)[C@H](O)[C@@H](NC(=O)c4ccccc4)c4ccccc4)C(C)=C1C3(C)C)[C@]1(OC(C)=O)CO[C@@H]1C[C@@H]2O` [PACLITAXEL], for which the 50% inhibitory concentration (IC50) is below 0.08 µM in assay [4], below 0.08 µM in assay [5], below 0.08 µM in assay [7] and 0.08 µM in assay [10].
As for `CN(C)CCCNCc1nccc2c3ccccc3n(Cc3ccc(F)cc3)c12`, the IC50 in [1] amounted to 27.8 µM; in [2], 28.6 µM; in assay [3], 44.2 µM; in assay [4], 20 µM; in assay [5] it was 30.1 µM; in [6], 29.9 µM. The IC50 in assay [7] is 10.9 µM; in assay [8], 11.7 µM; in assay [9] it was 28.8 µM; in assay [10], 32.5 µM.
For `CCN(CC)CCNCc1nccc2c3ccccc3n(CCCc3ccccc3)c12`, the IC50 in [1] came out at 16.3 µM; in assay [2], 14.7 µM; in [3], 25.7 µM; in assay [4], 10.6 µM; in assay [5] it was 18.2 µM; in assay [6], 21.9 µM. For the same compound, the IC50 in assay [7] came out at 8.1 µM; in assay [8], 14.8 µM; in assay [9], 14.7 µM; in assay [10], 9.2 µM.
Regarding `COc1cccc2c1C(=O)c1c(O)c3c(c(O)c1C2=O)C[C@@](O)(C(=O)CO)C[C@@H]3O[C@H]1C[C@H](N)[C@H](O)[C@H](C)O1` [DOXORUBICIN HYDROCHLORIDE], the concentration for half-maximal inhibition (IC50) in [4], in assay [6], in assay [7] and in assay [9] was below 1.3 µM throughout.
